According to ChEMBL document CHEMBL1122351, “Synthesis of (E)-1-(5-chlorothien-2-yl)-2-(1H-imidazol-1-yl)ethanone 2,6-dichlorophenylhydrazone hydrochloride, a novel, orally active antifungal agent” (1983):
Values after ≈ are worked out from the molar mass of the structure shown.

Tests used:
Candida albicans [1] = experiment: In vitro antifungal activity against Candida albicans GB; format: functional
Method in brief: (§1)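 Agar dilution in Sabouraud dextrose agar in microtitre wells. Drug stock in Me2SO, serial twofold dilutions to final 0.8–100 µg/mL, final Me2SO 1%. Candida inoculum 10^4 cells/mL, read after 24 h at 37 °C. Dermatophytes used mycelial inocula, read after 5 days at […]. MIC is the highest dilution with no visible growth. Run in duplicate.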

Epidermophyton floccosum = experiment: In vitro antifungal activity against Epidermophyton floccosum; format: functional; method in brief: as §1
Candida albicans [2] = experiment: In vitro antifungal activity against Candida albicans A; format: functional; method in brief: as §1
Candida albicans [3] = experiment: In vitro antifungal activity against Candida albicans B; format: functional; method in brief: as §1
Trichophyton benhamiae = experiment: In vitro antifungal activity against Trichophyton mentagrophytes; format: functional, Arthroderma benhamiae; method in brief: as §1
Candida albicans [4] = experiment: In vitro antifungal activity against Candida albicans 3153; format: functional; method in brief: as §1
Trichophyton rubrum = experiment: In vitro antifungal activity against Trichophyton rubrum; format: functional; method in brief: as §1
Microsporum canis = experiment: In vitro antifungal activity against Microsporum canis; format: functional; method in brief: as §1
Rattus norvegicus [5] = experiment: Percent reduction in recovery of Candida albicans (experimental vaginitis) in rats by topical administration at 1% w/v; format: functional, Vagina
Cavia porcellus [6] = experiment: Effect of topical administration (1% w/v) on course of expt. Ringworm infections in guinea pig by Trichophyton mentagrophytes; format: functional
Method in brief: (§2)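 Female guinea pigs, eight per group, shaved backs infected with a saline suspension of T. mentagrophytes spores. Drug given orally or applied topically; topical positive control was a 1% w/v solution in polyethylene glycol 200. Disease course followed by culture of skin and hair samples from on and around the infection sites. Result given as % reduction in recovery versus control.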

Cavia porcellus [7] = experiment: Effect of oral administration (60 mg/kg) on course of expt. Ringworm infections in guinea pig by Trichophyton mentagrophytes; format: functional; method in brief: as §2
Rattus norvegicus [8] = experiment: Percent reduction in recovery of Candida albicans (experimental vaginitis) in rats at 10 mg/kg (po); format: functional, Vagina
Method in brief: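 Female Wistar rats, 6 per group, hysterectomized and ovariectomized. Pseudoestrus induced and kept by s.c. estradiol diacetate (125 µg) every 3 days. Infected intravaginally with 10^7 C. albicans cells on 2 successive days, with 2 days to establish. Maximal infection meant >600 colonies per 50 µL vaginal washing. Dosed by oral gavage; % reduction in recovery versus control.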

Mus musculus [9] = experiment: Effect of oral administration (10 mg/kg) on recovery of Candida albicans from kidneys of mice with expt. candidal infection; format: functional
Method in brief: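 Mice (10 per group) infected intravenously with a sublethal dose (50 × 10^4 cells) of C. albicans. Oral gavage at 0 and 24 h after infection. Kidneys excised 2 days post-infection, weighed and homogenized. Diluted homogenates plated on glucose-peptone agar for 24 h at 37 °C. Colony counts compared with infected, untreated controls and expressed as % reduction.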

Cavia porcellus [10] = experiment: Effect of topical administration (2% w/v) on course of expt. Ringworm infections in guinea pig by Trichophyton mentagrophytes; format: functional; method in brief: as §2
Mus musculus [11] = experiment: Effect of oral administration (5 mg/kg) on recovery of Candida albicans from kidneys of mice with expt. candidal infection; format: functional
Method in brief: (§3)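 Mice, 10 per group, infected intravenously with a sublethal dose (50 × 10^4 cells) of C. albicans. Oral gavage at 0 and 24 h after infection. Killed 2 days post-infection; kidneys excised, weighed, homogenized, diluted and plated on glucose-peptone agar, 24 h at 37 °C. Colony counts compared with infected untreated controls, given as % reduction.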

Rattus norvegicus [12] = experiment: Percent reduction in recovery of Candida albicans (experimental vaginitis) n rats at 20 mg/kg (po); format: functional, Vagina
Method in brief: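 Female Wistar rats, 6 per group, hysterectomized and ovariectomized. Pseudoestrus induced with subcutaneous estradiol diacetate (125 µg) after 3 weeks, then every 3 days. Infected intravaginally with 10^7 C. albicans cells on 2 successive days; treatment began 2 days later. Infection confirmed by >600 colonies per 50 µL vaginal washings. Oral dosing by gavage. Result given as % reduction in recovery versus control.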

Mus musculus [13] = experiment: Effect of oral administration (2.5 mg/kg) on recovery of Candida albicans from kidneys of mice with expt. candidal infection; format: functional; method in brief: as §3
Rattus norvegicus [14] = experiment: Percent reduction in recovery of Candida albicans (experimental vaginitis) n rats by topical administration at 1% w/v; format: functional, Vagina
Mus musculus [15] = experiment: Effect of oral administration (20 mg/kg) on recovery of Candida albicans from kidneys of mice with expt. candidal infection; format: functional; method in brief: as §3
Cavia porcellus [16] = experiment: Effect of oral administration (30 mg/kg) on course of expt. Ringworm infections in guinea pig by Trichophyton mentagrophytes; format: functional; method in brief: as §2

MIC (Candida albicans [1]) | MIC (Epidermophyton floccosum) | MIC (Candida albicans [2]) | MIC (Candida albicans [3]) | MIC (Trichophyton benhamiae) | MIC (Candida albicans [4]) | MIC (Trichophyton rubrum) | MIC (Microsporum canis) | SMILES | Reduction (Rattus norvegicus [8]) | Reduction (Mus musculus [9]) | further results
12.5 µg/mL | 25 µg/mL | 6.2 µg/mL | 6.2 µg/mL | 12.5 µg/mL | 12.5 µg/mL | 12.5 µg/mL | 25 µg/mL | Cl.Clc1ccc(/C(Cn2ccnc2)=N\Nc2c(Cl)cccc2Cl)s1 |  |  | 
 |  |  |  |  |  |  |  | Clc1ccccc1C(c1ccccc1)(c1ccccc1)n1ccnc1 [CLOTRIMAZOLE] |  |  | Reduction (Rattus norvegicus [5]): 75%; Reduction (Cavia porcellus [6]): 88%
 |  |  |  |  |  |  |  | COC1=CC(=O)C[C@@H](C)[C@]12Oc1c(Cl)c(OC)cc(OC)c1C2=O [GRISEOFULVIN] |  |  | Reduction (Cavia porcellus [7]): 90%
 |  |  |  |  |  |  |  | CC(=O)N1CCN(c2ccc(OCC3COC(Cn4ccnc4)(c4ccc(Cl)cc4Cl)O3)cc2)CC1 (stereo not drawn) [KETOCONAZOLE] | 68% | 57% | 
12.5 µg/mL | 25 µg/mL | 6.2 µg/mL | 6.2 µg/mL | 12.5 µg/mL | 12.5 µg/mL | 25 µg/mL | 25 µg/mL | Cl.Clc1ccc(/C(Cn2ccnc2)=N/Nc2c(Cl)cccc2Cl)s1 [ZINOCONAZOLE HYDROCHLORIDE] | 47% | 65% | Reduction (Cavia porcellus [10]): 77%; Reduction (Mus musculus [11]): 43%; Reduction (Rattus norvegicus [12]): 63%; Reduction (Mus musculus [13]): 9%; Reduction (Rattus norvegicus [14]): 54%; Reduction (Mus musculus [15]): 44%; Reduction (Cavia porcellus [16]): 70%

SMILES | MIC (Candida albicans [1]) | MIC (Epidermophyton floccosum) | MIC (Candida albicans [2]) | MIC (Candida albicans [3]) | MIC (Trichophyton benhamiae) | MIC (Candida albicans [4]) | MIC (Trichophyton rubrum) | MIC (Microsporum canis) | Reduction (Rattus norvegicus [8]) | Reduction (Mus musculus [9]) | further results
Clc1ccc(COC(Cn2ccnc2)c2ccc(Cl)cc2Cl)c(Cl)c1 (stereo not drawn) [MICONAZOLE] | 6.2 µg/mL (≈ 14.9 µM) | 12.5 µg/mL (≈ 30 µM) | 6.2 µg/mL (≈ 14.9 µM) | 6.2 µg/mL (≈ 14.9 µM) | 1.6 µg/mL (≈ 3.84 µM) | 12.5 µg/mL (≈ 30 µM) | 1.6 µg/mL (≈ 3.84 µM) | 6.2 µg/mL (≈ 14.9 µM) |  |  | 
